In the EternaBench riboswitch data:

System: MS2 coat protein
Assay: apparent Kd, MS2 coat protein; higher = weaker binding; RNA-MaP array; FMN 200 µM where present
How it was run: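 Stalled E. coli RNA polymerase produced the designs on Illumina sequencing-chip clusters. SNAP-549-labelled MS2 coat protein was added from 0.7 or 1.5 nM, doubling to 3 µM, without and then with constant ligand, in 100 mM Tris-HCl pH 7.5, 80 mM KCl, 4 mM MgCl2, BSA, DTT, yeast tRNA and Tween-20. The apparent Kd is the median of filtered per-cluster fits of green signal normalised to red-channel RNA signal and control-cluster median Fmax.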

[1] = designed as: ON switch for flavin mononucleotide, no ligand
[2] = ligand present: flavin mononucleotide, designed as: ON switch for flavin mononucleotide
[3] = designed as: OFF switch for flavin mononucleotide, no ligand
[4] = ligand present: flavin mononucleotide, designed as: OFF switch for flavin mononucleotide

AAGUCUGGACGAGGAUAUCAGCUGUAACUGGCGUCGACAUGAGGAUCACCCAUGUUGCUAUAGGGUGAGAAGGCGUUUGGGCAA
apparent Kd [1]: 47.7 nM | apparent Kd [2]: 28.8 nM

AAGUUCUGAGGAUAUACAUAGAUUUACAUGAGGAUCACCCAUGUUCCUCUAUGUAUUAAUGUAGAAGGCAGAAGAA
apparent Kd [3]: 24.4 nM | apparent Kd [4]: 185 nM

AAGUUUUUACAAGGAUAUCAGUUGUUUAUAAAUUAAACAUGAGGAUCACCCAUGUAACAAAGGAGUGAGAAGGUGUGAUGGAAA
apparent Kd [1]: 545 nM | apparent Kd [2]: 283 nM

AAUAACAAGCAGAAGGGUGAAACGAUAUAGUGCACAGGAUAUGCAAUAAUUCUAAACAUGAGGAUCACCCAUGUCUAGCAUAAA
apparent Kd [1]: 28.2 nM | apparent Kd [2]: 9.84 nM

AAUAACAGAGGAUAUACUAUUUUAUGUGUUUAUUGUUUUAAACAUGAGGAUCACCCAUGUAGAAGGCUGAGUAA
apparent Kd [3]: 42.2 nM | apparent Kd [4]: 59.8 nM

AAUAACAGAGGAUAUACUGUUUUAUGUAUUUAUUAUUUUAAACAUGAGGAUCACCCAUGUAGAAGGCUGAUUAA
apparent Kd [3]: 30.2 nM | apparent Kd [4]: 27 nM

AAUAACAGAGGAUAUACUGUUUUAUGUAUUUAUUAUUUUGAACAUGAGGAUCACCCAUGUAGAAGGCUGAUUAA
apparent Kd [3]: 33.3 nM | apparent Kd [4]: 28.4 nM

AAUAAUAGCGAGGAUAUCGUAUCGGAAACGAUACGAGAAGGCGUAACAUGAGGAUCACCCAUGUUCCUCAAUAA
apparent Kd [3]: 38 nM | apparent Kd [4]: 313 nM

AAUAAUGAUAAGGAUAUCACUAGCCUCGGCUAGUGAGAAGGUAUCACAUGAGGAUCACCCAUGUGUUCCAAUAA
apparent Kd [3]: 16.1 nM | apparent Kd [4]: 40.3 nM

AAUAGUGACCAGAAGGCGUCGCGUCGAUAGCGACGAGGAUAUGGUGAGUGAGGAGCAAACUCCACAUGAGGAUCACCCAUGUCC
apparent Kd [1]: 594 nM | apparent Kd [2]: 89.9 nM

AAUAUGAGCUGGUCUAAACUCAAAACAUGAGGAUCACCCAUGUAGGAUAUCAGCACGAUAAGUGCUGAGAAGGACAUCCAGCUC
apparent Kd [3]: 16.7 nM | apparent Kd [4]: 20.5 nM

AAUAUGAGCUGGUUAUAAAACCUGACAUGAGGAUCACCCAUGUAGGAUAUCAGCACGAUAAGUGCUGAGAAGGACAUCCAGCUC
apparent Kd [3]: 13.4 nM | apparent Kd [4]: 14 nM

AAUAUGGGAGGAUAUGCAUAGAUAAAGAAACAUGUUCAACCACAUGAGGAUCACCCAUGUAGAAGGCCCAUAUA
apparent Kd [3]: 34.6 nM | apparent Kd [4]: 129 nM

AAUAUGUGAGGAUAUAUCCACCGCGUAGGCGCGCGGUGACAAUAGAAGGUACAUGAGGAUCACCCAUGUAGGGA
apparent Kd [3]: 51.5 nM | apparent Kd [4]: 31.5 nM

AAUAUUUAUUGAGGAUAUUCAUACACUGUAUACGGAGAAGGCAAACAAUCAUGAGGACAUGAGGAUCACCCAUGUUGUGACCAU
apparent Kd [1]: 19.8 nM | apparent Kd [2]: 14.3 nM

AAUCCACAUGAGGAUCACCCAUGUGAGGAUAUGAUACUAUGUACUUCGGUACAUAGUAUCAGAAGGCACGGAUC
apparent Kd [3]: 33.2 nM | apparent Kd [4]: 50.4 nM

AAUCCACAUGAGGAUCACCCAUGUGAGGAUAUGAUACUAUGUACUUCGGUACAUAGUAUCAGAAGGCAUAUGAA
apparent Kd [3]: 25.3 nM | apparent Kd [4]: 30.4 nM

AAUCGCGGUCGAAAGCGGUUGCAUGAGGAUAUCCUGAGACAUGAGGAUCACCCAUGUAGACUGCAGGAGAAGGCAUGGAAAGAA
apparent Kd [1]: 244 nM | apparent Kd [2]: 21.1 nM

AAUCGGGAGCAGAAGGCAUGUAAUAAAACAUGAGGAUCACCCAUGUAGUUAAGGCGAAAGCCGCAUGAGGAUAUGCUCCCGUAA
apparent Kd [1]: 5.39 nM | apparent Kd [2]: 4.99 nM

AAUCGUAGAACGAUCACUACCAGUCAGGAUAUACAUGAGGAUCACCCAUGUCGUGUCGACAGCAUGUAGAAGGGACGGUUAUAU
apparent Kd [3]: 27.1 nM | apparent Kd [4]: 66 nM

AAUGAGACCGCAGGAUAUCCACAUGAGGAUCACCCAUGUUCUCAGGUCGGAAGCACGACCUGCGAGGAGAAGGGCGACCUCAUA
apparent Kd [1]: 715 nM | apparent Kd [2]: 36.5 nM

AAUGAUUCAGGAUAUACAUGAGGAUCACCCAUGUUGGUGUCCCUCCCAAAGUUGCAGUGUAGAAGGGAGUCCCG
apparent Kd [3]: 131 nM | apparent Kd [4]: 137 nM

AAUGGGCAGCAGAAGGCAUGUCAAUGGACAUGAGGAUCACCCAUGUAGUAUAGCCGAAAGGCACAUGAGGAUAUGCUGCCCUAA
apparent Kd [1]: 47.2 nM | apparent Kd [2]: 6.74 nM

AAUGUUUGAUUCCACCUAUACAUGAGGAUCACCCAUGUUAUCGAGGAUAUGCAUUAGAGUGUUUAGCAGAAGGCGAUGUAAUUG
apparent Kd [3]: 8.34 nM | apparent Kd [4]: 23 nM

AAUUAAUUAAUACAUGAGGAUCACCCAUGUAAUUAUUAGAUCUAGGAUAUCAGCUCGAUUAGAGCUGAGAAGGAGAUCACAUGU
apparent Kd [1]: 18.5 nM | apparent Kd [2]: 14.8 nM

AAUUAGGUCACAGGAUAUACUACUUCCAAUGCUGUAGAAGGGUGACACAUUCUUUGCUGACAUGAGGAUCACCCAUGUAACCAC
apparent Kd [1]: 231 nM | apparent Kd [2]: 41 nM

AAUUAUUUACAGAAGGAGUAAGAUUAUGUAUUACUAGGAUAUGUUCACAUGAGGAUCACCCAUGUCAUUGUAGGUUUUUUAUGU
apparent Kd [3]: 12 nM | apparent Kd [4]: 9.95 nM
